The text below walks through data of PMC2752669 (Biochemistry, 2009).

Ends that are not written are not given here.

The subject of data set [1] is helix 17 (h17) RNA from 16S rRNA. Nature of the data set: Peptide bead ELISA assay, h17 control. The data set is classed as binding. The note with it: biotin-tagged h17, 4 days, 4 °C; anti-biotin-alkaline phosphatase, BCIP. The essentials: (§1)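 Peptide beads washed, blocked overnight at 4 °C, then incubated 4 days at 4 °C with 1 μM biotin-tagged RNA (fresh RNA added daily) in HEPES-KOH pH 7.5/100 mM KCl/5 mM MgCl2 buffer. Buffer-only beads served as background. Detection: anti-biotin–alkaline phosphatase (1:8000, 1 h, room temperature), then BCIP (0.165 μg/μl, pH 9.5) overnight at 4 °C.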

In data set [2] the test system is A-site RNA hp-AS-pwk annealed to 5'-biotin-DNA. Nature of the data set: Peptide bead ELISA assay, hp-AS-pwk. The data set is classed as binding, E. coli. The settings on record: 1 μM biotin-tagged RNA, 4 days, 4 °C; anti-biotin-alkaline phosphatase, BCIP. The essentials: as §1
The next data set has as its system other RNA targets. Nature of the data set: Preliminary in vitro solution binding studies.
The subject of data set [3] is A-site RNA hairpin hp-AS (bacterial 16S rRNA). Nature of the data set: Isothermal titration calorimetry of peptide into hp-AS. The format is binding, E. coli. The note with it: 10 mM potassium phosphate, 100 mM KCl, pH 7.2, 10 °C; average of three independent experiments. The essentials: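 RNA and test peptide were dialysed against water, dried, redissolved in buffer and degassed at 5 °C for 7 min. After a 2 μl preliminary injection, which was discarded, 20 μl injections of peptide (250–600 μM) went into hp-AS RNA (20–40 μM), spaced 300 s. Heats of peptide dilution into buffer without RNA were subtracted.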

Data set [4] shares this test system. The data set can be described thus: Enzymatic. The format is binding, E. coli. The note with it: 5 to 120 μM peptide, pH 7.2, 37 °C. The essentials: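 3′-32P-pCp-labelled hp-AS (1 μl, 250,000 cpm) preincubated with test peptide (0–120 μM) in 10 mM Tris-HCl pH 7.2, 15 mM NaCl, 1 mM EDTA, 37 °C, 1.5 h. RNase A (1 μl, 0.002 U/μl) was added to 5 μl final for 30 min at 37 °C, quenched on dry ice, formamide-denatured and gel-resolved beside an alkaline-hydrolysis ladder. Fraction bound versus peptide was curve-fitted for Kd; two independent experiments.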

The subject of data set [5] is E. coli S30 extract translation system. The data set can be described thus: In vitro translation inhibition. The data set is classed as biochemical. The essentials:
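E. coli S30 extract for circular DNA, with pBESTluc plasmid carrying firefly luciferase. Amino acids, S30 premix and increasing peptide concentrations in 50 μl, 37 °C for 1–2 h. Quenched on ice 5 min, luciferase reagent added, luminescence read. Background from a sample without DNA template.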

Data set [6] has as its system A-site RNA hairpin hp-AS (bacterial 16S rRNA). The data set can be described thus: ESI-MS binding to hp-AS. Further details: species or system E. coli. The settings on record: 1 μM RNA. The essentials:
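Hairpin RNA renatured in 100 mM NH4OAc (pH 6.7). 1 μM RNA mixed with peptide (0–375 μM), room temperature, 10 min, in 50% 2-propanol/100 mM NH4OAc pH 6.7, then ESI-MS. Fraction bound taken from summed complex versus free-RNA peak intensities. Salt series: 34 μM peptide at 30–200 mM NH4OAc. pH series: 34 μM peptide, 100 mM NH4OAc, pH 5.0–7.6.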

Another data set has as its system A-site RNA over TAR RNA. Nature of the data set: ESI-MS competition, A-site RNA versus TAR RNA. The data set is classed as binding. The note with it: data not shown.
The test system of data set [7] is hp-AS (RNA, rRNA) GGCGUCACACCUUCGGGUGAAGUCGCC
Nature of the data set: ESI-MS titration. The settings on record: NH4+ 100 mM; apparent; 100 mM NH4OAc, 50% 2-propanol, pH 6.7, 25 °C.

In data set [8] the target is T1, HPVHHYQ peptide on beads.
T1 chain: HPVHHYQ
The data set can be described thus: bead fluorescence.

Data set [9] has as its target T2, LPLTPLP peptide on beads.
T2 chain: LPLTPLP
Nature of the data set: bead fluorescence.

Data set [10] addresses T3, HPVHHYQ-NH2 peptide.
T3 chain: HPVHHYQ-NH2
Nature of the data set: ITC.

In data set [11] the target is T3, HPVHHYQ-NH2 peptide. Nature of the data set: RNase A footprinting.
Data set [12] addresses T3, HPVHHYQ-NH2 peptide. Nature of the data set: RNase A footprinting.
For data set [13], the target named is T1, HPVHHYQ peptide on beads. The data set can be described thus: bead ELISA.
Data set [14] deals with T2, LPLTPLP peptide on beads. The data set can be described thus: bead ELISA.

Consider LPLTPLP, for which, in [1], the “Bead ELISA binding to h17” value is “No binding was observed”. In [2], the “Bead ELISA response with A-site RNA” value is reported as “bind to the A-site RNA”. Moreover, the “Binding to other RNA targets” value with other RNA targets is listed as “binds to other RNA targets”.

With HPVHHYQ, the “Bead ELISA binding to h17” value in data set [1] is recorded as “No binding was observed”. Further, in data set [2], the “Bead ELISA response with A-site RNA” value was “much stronger response than LPLTPLP”.

As for HPVHHYQ-NH2, in [3], the “Enthalpy ΔH” value is -0.56 ± 0.05 kcal/mol and the “Entropy −TΔS” value is -6.5 ± 0.3 kcal/mol. Besides, in data set [4], the “Residues protected from RNase A cleavage” value was “residues G1494 and U1495 are protected by the peptide”; the “Residues with enhanced RNase A cleavage” value was “enhanced at residues A1492 and A1493”. The “Inhibition of in vitro protein synthesis” value in [5] (34 μM peptide, 37 °C, 1–2 h) is on record as “no inhibition was observed”. Besides, the “Remaining (luciferase) enzyme activity” value in [5] (620 μM peptide, 37 °C, 1–2 h) is reported as “approximately 50%”. In addition, in data set [5] (in vitro translation inhibition), the “IC50 compared with neomycin” value was “high compared with the known antibiotic neomycin”. Moreover, the “Effect of pH on ratio of free RNA to RNA-peptide complexes” value in [6] (pH 5.0 to 7.6, 100 mM NH4OAc, 50% IPA, 34 μM peptide, data not shown) is “no significant change”. Besides, the Kd in data set [6] (read-out: Apparent dissociation constant (ESI-MS), 0–375 μM peptide, 100 mM NH4OAc, pH 6.7, 50% 2-propanol, 25 °C, 10 min, average of three independent experiments) stood at 29 ± 2 µM. In the data set on A-site RNA over TAR RNA, the “Preference for A-site RNA over TAR RNA” value was “five-fold preference for the A-site RNA over TAR RNA”.

On to H-HPVHHYQ-NH2, for which the Kd in data set [7] was 29 ± 2 µM.

B1: F-TAR (structured_RNA)
RNA: GGCAGAUCUCAGCCUGGGAGCUGUCUGCC
Turning to B1, the binding result in the data set with HPVHHYQ peptide on beads [8] and in the data set with LPLTPLP peptide on beads [9] was “no binding” throughout.

B2: F-hp-AS (structured_RNA)
RNA: GGCGUCACACCUUCGGGUGAAGUCGCC
With B2, the binding result in the data set with LPLTPLP peptide on beads [9] is reported as “binds”.

B3: hp-AS (structured_RNA)
RNA: GGCGUCACACCUUCGGGUGAAGUCGCC
Consider B3, for which the Kd with HPVHHYQ-NH2 peptide [10] was 2 ± 0.4 µM; with HPVHHYQ-NH2 peptide [11], 18 ± 4 µM; with HPVHHYQ-NH2 peptide [12], 16 ± 4 µM.

B4: F-human-hp-AS (structured_RNA)
RNA: GGCGUCGCUACUUCGGUAAAAGUCGCC
Consider B4, for which the binding result with HPVHHYQ peptide on beads [8] and with LPLTPLP peptide on beads [9] was “no binding” in each case.

B5: h17 annealed to 5'-biotin-DNA (mixed)
RNA: GGCGGGGAGGAAGGGAGUAAAGUUAAUACCUUUGCUCAUUGACGUUACCCGCCGGUGCGGAUGGCGAUUGCU
DNA: AGCAATCGCCATCCGCACC
With B5, the binding result with HPVHHYQ peptide on beads [13] and with LPLTPLP peptide on beads [14] was “no binding” in each case.
